{"source": "ChEMBL document CHEMBL4376878", "about": "“Potent Thiophene Antagonists of Human Complement C3a Receptor with Anti-Inflammatory Activity” (J Med Chem, 2020)", "key": {"[1]": {"target": "T1, C3a anaphylatoxin chemotactic receptor (Homo sapiens) (UniProt Q16581)", "T1 sequence (whole entry)": "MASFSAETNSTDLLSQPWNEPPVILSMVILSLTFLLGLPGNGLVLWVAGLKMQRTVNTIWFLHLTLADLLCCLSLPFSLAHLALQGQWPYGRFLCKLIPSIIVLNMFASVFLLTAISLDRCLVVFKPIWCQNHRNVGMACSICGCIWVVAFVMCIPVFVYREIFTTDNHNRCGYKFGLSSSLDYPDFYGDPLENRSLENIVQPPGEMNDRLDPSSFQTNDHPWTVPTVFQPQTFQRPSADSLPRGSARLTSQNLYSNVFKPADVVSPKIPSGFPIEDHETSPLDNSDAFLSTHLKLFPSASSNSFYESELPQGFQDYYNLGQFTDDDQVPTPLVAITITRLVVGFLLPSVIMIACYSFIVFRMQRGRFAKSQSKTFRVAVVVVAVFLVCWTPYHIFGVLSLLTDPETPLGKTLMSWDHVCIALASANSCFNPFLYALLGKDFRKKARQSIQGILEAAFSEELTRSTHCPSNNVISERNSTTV", "experiment": "Potency index, ratio of SB290157 IC50 to test compound IC50 for antagonist activity at C3a receptor in human MDM cells", "assay_type": "cell-based"}, "[2]": {"experiment": "Stability of the compound in rat liver microsomes at 1 uM preincubated for 5 mins followed by NADPH addition and measured after 1 hr by LC-MS/MS analysis", "assay_type": "ADME, Microsome", "summary_of_the_method": "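Compound at 1 μM in 100 mM phosphate buffer, pH 7.4 (0.1% DMSO), was incubated with rat liver microsomes […] at 37 °C before further NADPH was added. Aliquots taken at 0, 5, 15, 30 and 60 min were quenched in MeCN/H₂O (9:1), centrifuged and analysed by LC-MS/MS. Microsomal activity was confirmed in parallel with SLIGRL-NH₂; n = 3.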"}, "[3]": {"target": "T1, C3a anaphylatoxin chemotactic receptor (Homo sapiens)", "experiment": "(§1) Antagonist at C3a receptor in human LAD2 cells assessed as inhibition of C3a-induced beta-hexosaminidase release preincubated for 30 mins followed by C3a addition", "assay_type": "cell-based", "summary_of_the_method": "(§2)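 LAD2 mast cells grown with SCF, 1 × 10⁴ cells/well seeded overnight and presensitized overnight with IgE (100 ng/mL). Compounds preincubated 30 min at 37 °C in 0.1 M HEPES pH 7.4, then C3a added and β-hexosaminidase release measured. IC50 is concentration inhibiting 50% of release induced by 100 nM C3a; n ≥ 3.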"}, "[4]": {"target": "T2, C3a anaphylatoxin chemotactic receptor (Homo sapiens, UniProt Q16581)", "T2 sequence (Q16581 whole entry)": "T1 sequence (whole entry)", "experiment": "as §1", "assay_type": "cell-based", "summary_of_the_method": "as §2"}, "[5]": {"experiment": "AUC (0 to 8 hrs) in Wistar rat at 10 mg/kg, po by LC-MS/MS analysis", "assay_type": "ADME, organism-based", "parameters": "dose 10 mg/kg, time < 8 hr, route oral", "details": "in vivo", "summary_of_the_method": "(§3)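 Male Wistar rats with jugular vein catheter, fasted overnight; dosed p.o. by gavage in olive oil or i.v. via catheter in 50% DMSO. Blood drawn from conscious unrestrained rats 5 min before dosing, then 5, 15, 30 min and 1–8 h after. Volume replaced with heparinized saline. Rats fed after 4 h sample. n = 3 per route.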"}, "[6]": {"experiment": "Cmax in Wistar rat at 10 mg/kg, po by LC-MS/MS analysis", "assay_type": "ADME, organism-based", "parameters": "dose 10 mg/kg, route oral", "details": "in vivo", "summary_of_the_method": "as §3"}, "[7]": {"experiment": "Volume of distribution in Wistar rat at 1 mg/kg, iv by LC-MS/MS analysis", "assay_type": "ADME, organism-based", "details": "in vivo", "summary_of_the_method": "as §3"}, "[8]": {"experiment": "Elimination half-life in Wistar rat at 1 mg/kg, iv by LC-MS/MS analysis", "assay_type": "ADME, organism-based", "details": "in vivo, read-out: beta t1/2", "summary_of_the_method": "as §3"}, "[9]": {"experiment": "Clearance in Wistar rat at 1 mg/kg, iv by LC-MS/MS analysis", "assay_type": "ADME, organism-based", "details": "in vivo", "summary_of_the_method": "as §3"}, "Rattus norvegicus [10]": {"system": "Rattus norvegicus", "experiment": "Antiinflammatory activity in Wistar rat model of BR103-induced paw edema assessed as reduction in hind paw swelling at 30 mg/kg, po administered via gavage pretreated for 6 to 8 hrs followed by BR103 challenge and measured after 30 mins by digital caliper method relative to control", "assay_type": "functional", "parameters": "scale not given: the % may be the effect or the level left", "summary_of_the_method": "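For duration of action, antagonist was given at 30 mg/kg by oral gavage in olive oil at 1, 2, 4, 6, 8 or 12 h before intraplantar BR103 (350 μg/paw) in male Wistar rats. Controls received olive oil 2 h before challenge. Paw thickness and width were measured with calipers at 0 and 0.5 h; n = 3 per group.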"}, "Rattus norvegicus [11]": {"system": "Rattus norvegicus", "experiment": "Antiinflammatory activity in Wistar rat model of BR103-induced paw edema assessed as reduction in hind paw swelling at 10 mg/kg, po administered via gavage pretreated for 4 hrs followed by BR103 challenge and measured after 30 mins by digital caliper method relative to control", "assay_type": "functional, organism-based", "summary_of_the_method": "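Male Wistar rats given 10 mg/kg p.o. in olive oil at 0.5, 1, 2 or 4 h before i.pl. BR103 (350 μg in 100 μL 5% DMSO). Control rats received olive oil. Paw thickness and width measured by digital calipers at 0 and 0.5 h after agonist. n = 3–5 per group, one-way ANOVA.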"}, "Rattus norvegicus [12]": {"system": "Rattus norvegicus", "experiment": "Antiinflammatory activity in Wistar rat model of BR103-induced paw edema assessed as reduction in Tnf gene expression at 10 mg/kg, po administered via gavage pretreated for 2 hrs followed by BR103 challenge and measured after 30 mins by SYBR green dye based RT-PCR analysis", "assay_type": "functional, organism-based", "summary_of_the_method": "(§4)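 Rats given 10 mg/kg p.o. in olive oil 2 h before i.pl. BR103 (350 μg/paw). Paws collected 0.5 h after agonist and homogenized in TRIsure for RNA. qPCR run in duplicate, normalized to Hprt, with fold change relative to sham. n = 3–5 male Wistar rats per group.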"}, "Rattus norvegicus [13]": {"system": "Rattus norvegicus", "experiment": "Antiinflammatory activity in Wistar rat model of BR103-induced paw edema assessed as reduction in Il1b gene expression at 10 mg/kg, po administered via gavage pretreated for 2 hrs followed by BR103 challenge and measured after 30 mins by SYBR green dye based RT-PCR analysis", "assay_type": "functional, organism-based", "summary_of_the_method": "as §4"}, "Rattus norvegicus [14]": {"system": "Rattus norvegicus", "experiment": "Antiinflammatory activity in Wistar rat model of BR103-induced paw edema assessed as reduction in Il10 gene expression at 10 mg/kg, po administered via gavage pretreated for 2 hrs followed by BR103 challenge and measured after 30 mins by SYBR green dye based RT-PCR analysis", "assay_type": "functional, organism-based", "summary_of_the_method": "as §4"}, "Rattus norvegicus [15]": {"system": "Rattus norvegicus", "experiment": "Antiinflammatory activity in Wistar rat model of BR103-induced paw edema assessed as reduction in Ccl2 gene expression at 10 mg/kg, po administered via gavage pretreated for 2 hrs followed by BR103 challenge and measured after 30 mins by SYBR green dye based RT-PCR analysis", "assay_type": "functional, organism-based", "summary_of_the_method": "as §4"}, "Rattus norvegicus [16]": {"system": "Rattus norvegicus", "experiment": "Antiinflammatory activity in Wistar rat model of BR103-induced paw edema assessed as reduction in Cd244 gene expression at 10 mg/kg, po administered via gavage pretreated for 2 hrs followed by BR103 challenge and measured after 30 mins by SYBR green dye based RT-PCR analysis", "assay_type": "functional, organism-based", "summary_of_the_method": "as §4"}, "Rattus norvegicus [17]": {"system": "Rattus norvegicus", "experiment": "Antiinflammatory activity in Wistar rat model of BR103-induced paw edema assessed as increase in number of intact mast cells at 10 mg/kg, po administered via gavage pretreated for 2 hrs followed by BR103 challenge and measured after 30 mins by alcian blue/safranin O staining-based histopathological analysis", "assay_type": "functional, organism-based", "summary_of_the_method": "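Male Wistar rats 7–8 weeks old, given 10 mg/kg p.o. in olive oil 2 h before i.pl. BR103 (350 μg/paw). Sham/control received olive oil. Left paw plantar tissue taken 30 min after agonist and fixed in formalin. Frozen 5 μm sections stained with alcian blue/safranin O, or immunostained for tryptase, histamine or ED1. Positive cells quantified; n = 5 per group, one-way ANOVA.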"}}, "note": "Active and inactive are the calls of the source. The calls are words filed in the database; no cut-off is given here."}
{"smiles": "Cc1cc(C(c2ccc(Cl)cc2)c2ccc(Cl)cc2)sc1C(=O)N[C@@H](CCCNC(=N)N)C(=O)O", "values": [{"measurement": "Ratio IC50", "setting": "[1]", "result": 100}, {"measurement": "Stability", "setting": "[2]", "result": "Stable"}, {"measurement": "inhibition", "setting": "[3]", "result": "Dose-dependent effect"}, {"measurement": "IC50", "setting": "[4]", "result": 8, "unit": "nM"}, {"measurement": "AUC(0-t) at 8 h", "setting": "[5]", "result": 478, "unit": "ng·h/mL"}, {"measurement": "Cmax", "setting": "[6]", "result": 88, "unit": "ng/mL"}, {"measurement": "Vd", "setting": "[7]", "result": 0.1, "unit": "L"}, {"measurement": "half-life", "setting": "[8]", "result": 3.18, "unit": "h"}, {"measurement": "clearance", "setting": "[9]", "result": 4.4, "unit": "mL/min/kg"}, {"measurement": "Activity", "setting": "Rattus norvegicus [10]", "result": 85, "unit": "%"}, {"measurement": "Activity", "setting": "Rattus norvegicus [11]", "result": "Active"}, {"measurement": "Activity", "setting": "Rattus norvegicus [12]", "result": "Active"}, {"measurement": "Activity", "setting": "Rattus norvegicus [13]", "result": "Active"}, {"measurement": "Activity", "setting": "Rattus norvegicus [14]", "result": "Active"}, {"measurement": "Activity", "setting": "Rattus norvegicus [15]", "result": "Active"}, {"measurement": "Activity", "setting": "Rattus norvegicus [16]", "result": "Active"}, {"measurement": "Activity", "setting": "Rattus norvegicus [17]", "result": "Active"}]}
